As a reminder, the T/C is the result in the treated group divided by that in the control group, in per cent. By MTD is commonly meant the largest dose that counted as tolerated. Low readings indicate poorer tolerability, high ones better tolerability.

Experimental findings from ChEMBL document CHEMBL1131098, “Synthesis and antitumor activity of 4-aminomethylthioxanthenone and 5-aminomethylbenzothiopyranoindazole derivatives” (J Med Chem, 1998) are described below.

The species entered for test [1] is Mus musculus. The test is described as follows: Tumor growth inhibition was measured as ratio of median tumor burden in the treatment group*100(T) / median tumor burden in the control group(C);g= not active signifies %T/C>42. It counts as functional, organism-based. In short, it runs like this:
(§1)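 BDF1 mice implanted bilaterally sc with 30–60-mg Panc03 fragments on day 0. Dosing iv at the maximum tolerated dose (LD10 or less), starting 3 days after implantation. Tumor growth inhibition expressed as %T/C; %T/C > 42 counted as not active.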

In test [2] the test system is Mus musculus. The test is described as follows: compound was tested for maximum tolerated dose administarted iv (mg/kg). It counts as functional. In short, it runs like this:
(§2)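 BDF1 mice were implanted bilaterally sc on day 0 with 30–60-mg Panc03 tumor fragments. Intravenous chemotherapy began 3 days after implantation. The maximum tolerated dose was defined as the LD10 or less and was expressed in mg/kg.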

For test [3], the system named is Mus musculus. The test is described as follows: Maximum tolerated dose administarted iv (mg/kg) to mice. It counts as functional. In short, it runs like this: as §2
Test [4] concerns Mus musculus. The test is described as follows: In vivo antitumor activity measured in mice against the Colon26/A murine solid tumors. It counts as functional.
Test [5] relates to Mus musculus. The test is described as follows: In vivo antitumor activity measured in mice against the Colon38 murine solid tumors. It counts as functional.
The test system of test [6] is Mus musculus. The test is described as follows: In vivo antitumor activity measured in mice against the Mam16/C murine solid tumors. It counts as functional.
Test [7] is filed under the species Mus musculus. The test is described as follows: The long term cures (LTC) value is the number of mice in a group with no palpable tumor. It counts as functional. The procedure, abridged: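 Panc03-bearing BDF1 mice (bilateral sc fragments) dosed iv at the maximum tolerated dose from day 3. Long-term cure is a mouse with no palpable tumor after at least 86 days, reported as cured mice over total mice per treatment group.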

Test [8] deals with Mus musculus. The test is described as follows: In vivo antitumor activity measured in mice against the Panc 02 murine solid tumors. It counts as functional.
Test [9] deals with Mus musculus. The test is described as follows: In vivo antitumor activity measured in mice against the Colon51 murine solid tumors. It counts as functional.
Test [10] is filed under the species Mus musculus. The test is described as follows: compound was tested for murine tumor growth inhibition,T/C value ([…]/control) in mice. It counts as functional. The procedure, abridged:
as §1

The source made the active and inactive calls.

Turning to `CCN(CC)CCNc1ccc(CN)c2sc3ccc(Br)cc3c(=O)c12`, the T/C entry in the test filed under Mus musculus [1] is “inactive”. This molecule also registered an MTD with Mus musculus [2] of 967 mg/kg.
Turning to `CCN(CC)CCNc1ccc(CNS(C)(=O)=O)c2sc3ccc(Br)cc3c(=O)c12`, the T/C entry in the test filed under Mus musculus [1] is “inactive”. This molecule also returned an MTD with Mus musculus [2] of 1281 mg/kg.
As to `CCN(CC)CCNc1ccc(CN2C(=O)c3ccccc3S2(=O)=O)c2sc3ccccc3c(=O)c12`, the T/C entry in the test filed under Mus musculus [1] is “inactive”. Also, the MTD with Mus musculus [3] turned out to be 740 mg/kg.
Consider `COc1cccc2c1C(=O)c1c(O)c3c(c(O)c1C2=O)C[C@@](O)(C(=O)CO)C[C@@H]3O[C@H]1C[C@H](N)[C@H](O)[C@H](C)O1` [DOXORUBICIN], for which the T/C in the test on Mus musculus [4] was 7%; in the test on Mus musculus [5] it was 0%; with Mus musculus [6], 0%; with Mus musculus [8], 35%; in the test with Mus musculus [9] it was 21%. For the same molecule, the LTC in the test listed under Mus musculus [7] was 0.2.
Regarding `CCN(CC)CCNc1ccc(CNc2ccccc2)c2sc3ccccc3c(=O)c12`, the T/C entry in the test filed under Mus musculus [1] is “inactive”. Further, the MTD in the test on Mus musculus [3] was found to be 674 mg/kg.
For `CCN(CC)CCNc1ccc(CN2C(=O)c3ccccc3C2=O)c2sc3ccccc3c(=O)c12`, the T/C in the test listed under Mus musculus [10] stood at 38%.
With `CCN(CC)CCNc1ccc(CNS(=O)(=O)c2ccc(F)cc2)c2sc3ccccc3c(=O)c12`, in the test filed under Mus musculus [1], the T/C entry is “inactive”. The same molecule yielded an MTD in the test on Mus musculus [3] of over 1597 mg/kg.
For the molecule `O=P1(N(CCCl)CCCl)NCCCO1` (configuration not stated) [CYCLOPHOSPHAMIDE ANHYDROUS], the T/C came out at 8% in the test on Mus musculus [4], 0% with Mus musculus [6] and 36% in the test on Mus musculus [8].
On to `CCN(CC)CCNc1ccc(CNS(C)(=O)=O)c2sc3ccccc3c(=O)c12`, for which the T/C was 29% in the test on Mus musculus [4]; 0% with Mus musculus [5]; 6% in the test on Mus musculus [6]; 23% in the test with Mus musculus [8]; 14% in the test on Mus musculus [9]. In the test listed under Mus musculus [7], this molecule showed an LTC of 0.6.
Regarding `CCN(CC)CCN(C)c1ccc(CNC)c2sc3ccccc3c(=O)c12`, in the test filed under Mus musculus [1], the T/C result is “inactive”. Moreover, in the test with Mus musculus [3], the MTD was 1506 mg/kg.
For `CCN(CC)CCNc1ccc(CNC)c2sc3ccc(Br)cc3c(=O)c12`, the T/C result in the test filed under Mus musculus [1] was “inactive”. Further, the MTD in the test on Mus musculus [2] worked out at 345 mg/kg.
On to `CCN(CC)CCNc1ccc(CNS(=O)(=O)c2ccc(Cl)cc2)c2sc3ccccc3c(=O)c12`, for which, in the test filed under Mus musculus [1], the T/C entry was “inactive”. Also, the MTD with Mus musculus [3] was over 1500 mg/kg.
